S100A4 inh HTS – inhibitors of human S100A4 binding to myosin IIA peptide | P26447 | S100A4/TAMRA-MyoIIA peptide fluorescence polarization | inhibition, % at 10.7 µM | actives 0.14% (n = 360,000);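 active means mean inhibition of at least 70% across replicates, with every replicate also reaching that level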
Target sequence (P26447 whole entry, looked up): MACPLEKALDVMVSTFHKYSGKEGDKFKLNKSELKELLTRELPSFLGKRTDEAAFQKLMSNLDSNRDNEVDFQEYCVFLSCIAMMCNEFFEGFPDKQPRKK
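Test system – S100A4 monomer (human) · Compound – single-point compound testing · Schedule – 5 min incubation before reading · Probe or stimulus – TAMRA-labelled myosin IIA heavy-chain peptide probe, 5 nM · Benchmarks – neutral control DMSO, positive control TFP · Medium – Calcium-containing HEPES buffer, pH 7.2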
ERAP1 inh – ERAP1 (human) enzyme inhibition; Q9NZ08; recombinant ERAP1, Leu-AMC fluorescence, 60 min; inhibition, % at 10.7 µM; actives 0.15% (n = 340,000); AID 652197;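 active means mean replicate inhibition of at least 30%, or all replicates individually reaching that 30% level; inactive means mean below 30% and not every replicate reaching it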;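 further: 0% = neutral control wells and 100% = L-leucinethiol positive control wells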
rRNA inh HTS – inhibitors of bacterial rRNA selective over humanized ribosomes | E. coli WT GFP vs humanized-ribosome RFP mutants, fluorescence, 24 h; stronger effect = lower value; DMSO median 0, no signal -100 | GFP signal change (wild-type ribosome), % (no concentration beside the values) | actives 1.6% (n = 350,000);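 active means significant combined selectivity score with lowered wild-type GFP, culture density cut under 30%, mutant RFP and density less affected; inactive means any of these conditions unmet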
F508del corr – CFTR F508del correction in bronchial cells; CFBE cells, YFP halide quenching; stimulated with forskolin plus potentiator P3; % fluorescence drop versus neutral controls; activity (quench increase), % at 7.58 µM; actives 0.36% (n = 350,000);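 active means mean added fluorescence quench of at least 8% versus neutral control, with both replicates also reaching 8%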;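 further: cells transiently co-express mutant CFTR-F508del with the halide-sensitive YFP; corrector assay measuring rescue of mutant channel to the surface after 24 h compound exposure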
SIRT5 inh – sirtuin-5 (human) deacylase inhibition; Q9NXA8; Purified SirT5, succinyl-peptide AMC, trypsin-coupled fluorescence; inhibition, % at 15 µM; actives 1.1% (n = 330,000); in the data active means inhibition above about 15%
Target sequence (Q9NXA8 whole entry, looked up): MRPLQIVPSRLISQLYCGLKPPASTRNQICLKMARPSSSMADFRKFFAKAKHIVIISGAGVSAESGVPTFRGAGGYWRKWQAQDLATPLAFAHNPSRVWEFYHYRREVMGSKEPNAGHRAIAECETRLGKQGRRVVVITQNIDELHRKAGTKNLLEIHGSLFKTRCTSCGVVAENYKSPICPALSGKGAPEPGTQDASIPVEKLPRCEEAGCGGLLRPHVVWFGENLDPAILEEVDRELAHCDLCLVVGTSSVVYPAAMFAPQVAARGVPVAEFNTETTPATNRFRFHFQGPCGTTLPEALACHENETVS
Starred values were filed as active, the others as inactive. Rows were chosen to be rich in hits. Some 3.1% of all compounds tested hit in one or more screens of this group.

`C[C@@H]1CN([C@@H](C)CO)C(=O)c2cccc(NC(=O)C3CC3)c2O[C@H]1CN(C)S(=O)(=O)c1cn(C)cn1` gave S100A4 inh HTS 2, ERAP1 inh 1, rRNA inh HTS 3, F508del corr 0 and SIRT5 inh 1.
COc1ccc(OC)c(Nc2cc(C)nc3ccc(C)cc23)c1 was read as S100A4 inh HTS 0, ERAP1 inh 1, rRNA inh HTS 2 and F508del corr 12*.
`O=C(O)/C=C/C(=O)Nc1ccc(C(=O)c2ccccc2)cc1` gave S100A4 inh HTS 3, ERAP1 inh -5, rRNA inh HTS 15, F508del corr -1 and SIRT5 inh 2.
COc1cc(C(N)=O)cc(Br)c1OCc1ccccc1 was read as S100A4 inh HTS 1, ERAP1 inh -2, rRNA inh HTS -28*, F508del corr -1 and SIRT5 inh -2.
Screening CCOc1ccc(OCC)c(NC(=O)CSc2nc3cccnc3n2C)c1 returned S100A4 inh HTS -2, ERAP1 inh 3, rRNA inh HTS -33* and SIRT5 inh -11.
`NC(=O)[C@H]1[C@@H]2C(=O)O[C@@H](c3ccccc3)[C@@H](c3ccccc3)N2[C@@H](c2ccc(OCCO)cc2)[C@]12C(=O)Nc1ccc(C#CC3(O)CCCCCC3)cc12` gave S100A4 inh HTS 11, ERAP1 inh 2, F508del corr -3 and SIRT5 inh 14.
`COc1ccc(NC(=O)N2CCC(c3nc4ccccc4[nH]3)CC2)cc1` gave S100A4 inh HTS -1, ERAP1 inh 0, rRNA inh HTS -22*, F508del corr 2 and SIRT5 inh -4.
Screening CCC(=O)Nc1ccc2c(c1)C(=O)N(C)C[C@H](OC)[C@H](C)CN(C(=O)CC1CC1)[C@H](C)CO2 returned S100A4 inh HTS -21, ERAP1 inh -1, rRNA inh HTS 3, F508del corr 0 and SIRT5 inh 0.
`N#Cc1ccc(C(=O)OCC(=O)N2CCN(C(=O)c3ccco3)CC2)cc1` gave S100A4 inh HTS -1, ERAP1 inh -2, rRNA inh HTS 5, F508del corr -1 and SIRT5 inh 23*.
For O=C1C(=O)c2c(C(=O)c3ccccc3)coc2-c2ccccc21 the results were S100A4 inh HTS 2, ERAP1 inh 0, rRNA inh HTS -44*, F508del corr -8 and SIRT5 inh 0.
Cc1cc(C)cc(NC(=O)Nc2cc(S(=O)(=O)N(C)C)ccc2C)c1 was read as S100A4 inh HTS -5, ERAP1 inh -5, rRNA inh HTS -23* and SIRT5 inh 3.
COCc1cc(C)nc(Sc2nc3c(c(=O)n(C)c(=O)n3C)n2C)c1C#N was read as S100A4 inh HTS 3, ERAP1 inh 31*, rRNA inh HTS 0, F508del corr 2 and SIRT5 inh -2.
Screening CN1/C(=C/C=C/c2n(C)c3cc([N+](=O)[O-])c([N+](=O)[O-])cc3[n+]2C)C(C)(C)c2ccccc21 returned S100A4 inh HTS -6, ERAP1 inh 12, rRNA inh HTS -59*, F508del corr 1 and SIRT5 inh 3.
Screening Cn1c(N2CCN(C(c3ccccc3)c3ccccc3)CC2)nc2ccccc21 returned S100A4 inh HTS 9, ERAP1 inh -6, rRNA inh HTS -26*, F508del corr -11 and SIRT5 inh -1.
`O=C(CNC(=O)C(c1ccccc1)c1ccccc1)OCc1ccccc1` gave S100A4 inh HTS 0, ERAP1 inh 2, rRNA inh HTS 17, F508del corr 4 and SIRT5 inh -5.
CCOc1ccc2c(c1)[N+](C)(C)C(C)(C)C=C2C was read as S100A4 inh HTS -1, ERAP1 inh 41*, rRNA inh HTS -1, F508del corr -2 and SIRT5 inh -1.
For C[C@@H]1CN([C@H](C)CO)C(=O)c2cc(NS(=O)(=O)c3ccccc3)ccc2O[C@@H](C)CCCCO[C@@H]1CN(C)Cc1ccncc1 the results were S100A4 inh HTS 12, ERAP1 inh -5, rRNA inh HTS 4, F508del corr 4 and SIRT5 inh 12.
C[C@H]1CN([C@@H](C)CO)C(=O)c2cc(NC(=O)NC3CCCCC3)ccc2O[C@H]1CN(C)Cc1ccc2c(c1)OCO2 was read as S100A4 inh HTS 5, ERAP1 inh 0, rRNA inh HTS -1 and F508del corr 0.
For COC(=O)c1ccc(/C=N/N2CCN(Cc3ccccc3Cl)CC2)cc1 the results were S100A4 inh HTS -13, rRNA inh HTS 9, F508del corr 0 and SIRT5 inh 7.
CCc1ccc2oc(C(=O)NCCc3ccc(S(N)(=O)=O)cc3)cc(=O)c2c1 was read as S100A4 inh HTS -8, ERAP1 inh 2, rRNA inh HTS -34*, F508del corr 3 and SIRT5 inh -6.
CO[C@H]1CN(C)C(=O)c2cc(NC(C)=O)ccc2OC[C@H](C)N(C(=O)C2CCCCC2)C[C@@H]1C was read as S100A4 inh HTS 8, ERAP1 inh -3, rRNA inh HTS -1, F508del corr 0 and SIRT5 inh 0.
`[O-]/C(=C(\C(=S)Nc1ccc(SC(F)F)cc1)[n+]1cccc(CO)c1)c1ccc(Cl)s1` gave S100A4 inh HTS -27, ERAP1 inh 4, rRNA inh HTS -31*, F508del corr 1 and SIRT5 inh -2.
O=C(NCc1cccc(F)c1)[C@@H]1[C@@H](CO)[C@@H]2Cn3c(ccc(-c4ccccc4)c3=O)[C@H]1N2CC1CC1 was read as S100A4 inh HTS -1, ERAP1 inh 2, rRNA inh HTS -7, F508del corr 2 and SIRT5 inh -5.
`Cc1cccc2nc(COc3ccc4ccccc4c3Br)cn12` gave S100A4 inh HTS 0, rRNA inh HTS -27*, F508del corr 1 and SIRT5 inh -1.
For COc1ccc(C2=NS(=O)(=O)N(C)C(C(=O)NC(C)c3ccccc3)=C2)cc1OC (stereo unspecified) the results were S100A4 inh HTS -3, ERAP1 inh 0, rRNA inh HTS -14, F508del corr -1 and SIRT5 inh 0.
Screening CN1CCN(C(=O)C[C@H]2CC[C@H](NC(=O)c3ccc4c(c3)OCO4)[C@H](CO)O2)CC1 returned S100A4 inh HTS -18, ERAP1 inh -1, rRNA inh HTS 0, F508del corr -1 and SIRT5 inh 3.
`C[C@H](CO)N1C[C@H](C)[C@H](CN(C)S(=O)(=O)c2ccc(F)cc2)Oc2c(NS(=O)(=O)c3ccc(Cl)cc3)cccc2C1=O` gave rRNA inh HTS -1 and F508del corr 0.
For C[C@H](CO)N1C[C@H](C)[C@H](CN(C)S(=O)(=O)c2ccc(Cl)cc2)Oc2ccc(NC(=O)CCN3CCOCC3)cc2CC1=O the results were S100A4 inh HTS -4, ERAP1 inh 0, rRNA inh HTS 0, F508del corr 0 and SIRT5 inh 2.
